A word on the EC50: it is the concentration at which the effect is half-maximal. In general, CC50 refers to the concentration giving 50% cytotoxicity.

SMILES strings stand for the structures. Activity calls are given as the source filed them. The calls are words filed in the database; no cut-off is given here.

This is an account of results in ChEMBL document CHEMBL1152353, “Pyrimido[5,4-e][1,2,4]triazine-5,7(1H,6H)-dione derivatives as novel small molecule chaperone amplifiers” (Bioorg Med Chem Lett, 2009).

The test system of one series is SH-SY5Y. The experiment in a line: Cytoprotection against oxygen-glucose deprivation-induced cytotoxicity in human SH-SY5Y cells at 1 uM after 28 hrs by MTS assay. It is filed as functional.
Settings: not given
The essentials:
(§1)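 SH-SY5Y cells plated on collagen I-coated wells, grown 16–24 h in complete medium, washed twice in deoxygenated glucose- and serum-free medium; compound added within 1 h before OGD. Chambers flushed with 95% N₂/5% CO₂, residual O₂ <1%, held at 37 °C for 28 h. MTS viability; cytoprotection = (MTS_compound − MTS_DMSO)/MTS_DMSO × 100% versus OGD DMSO control.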
On the technique in general: Tetrazolium assays rely on reduction of a dye to a coloured formazan, in cell work by metabolically active cells.
As to `CCn1nc(-c2cccs2)nc2c(=O)n(C)c(=O)nc1-2`, the Activity turned out to be 48%.
On the same count and under the same terms, with `CCCCn1nc(-c2nc3ccccc3s2)nc2c(=O)n(C)c(=O)nc1-2` the figure was 38%.
On the same count and under the same terms, the figure for `CCCCn1nc(-c2nccs2)nc2c(=O)n(C)c(=O)nc1-2` is 23%.

Another series deals with SK-N-SH. The experiment in a line: Cytoprotection against rotenone stress-induced toxicity in human SK-N-SH cells after 48 hrs by MTS assay. It is filed as functional, cell-based. Conditions: Homo sapiens, SK-N-SH, 48 h; read-out: EC50. The essentials:
(§2)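 SK-N-SH neuroblastoma cells (within passage 6) seeded in DMEM with 0.1% FBS for 18 h, then fresh medium with 200 nM rotenone (final) plus compound, 0.019 to 10 µM. Incubated 48 h, then MTS viability read. Cytoprotection expressed as viability increase over the rotenone DMSO control; EC50 = concentration giving half-maximal protection. Data averaged over multiple tests.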
As to `CC(C)CCn1nc(-c2nc3ccccc3s2)nc2c(=O)n(C)c(=O)nc1-2`, the EC50 came to 0.24 µM.
The same measure, in the same setting: the figure for `Cn1c(=O)nc2n(Cc3ccccc3)nc(-c3nc4ccccc4s3)nc-2c1=O` is 2.34 µM; for `CCCCn1nc(-c2ccccc2)nc2c(=O)n(C)c(=O)nc1-2` it is 0.49 µM; for `CCn1nc(-c2ncc[nH]2)nc2c(=O)n(C)c(=O)nc1-2` it is 2.71 µM.
`CCn1nc(-c2ccc(C)s2)[n+]([O-])c2c(=O)n(C)c(=O)nc1-2`: the concentration for a half-maximal effect (EC50) was determined as 1.1 µM.
Same read-out and setting: the figure for `CCCn1nc(-c2nc3ccccc3s2)nc2c(=O)n(C)c(=O)nc1-2` is 0.55 µM; for `CCn1nc(-c2ccc[nH]2)[n+]([O-])c2c(=O)n(C)c(=O)nc1-2` it is 0.17 µM; for `CCn1nc(-c2cccs2)nc2c(=O)n(C)c(=O)nc1-2` it is 0.41 µM.
On the same count and under the same terms, the figure for `CCn1nc(-c2ccc[nH]2)nc2c(=O)n(C)c(=O)nc1-2` is 0.68 µM.
The same measure, in the same setting: with `CC(C)Cn1nc(-c2nc3ccccc3s2)nc2c(=O)n(C)c(=O)nc1-2` the figure was 0.27 µM.
`CCCCn1nc(-c2nc3ccccc3s2)nc2c(=O)n(C)c(=O)nc1-2`: the EC50 was 0.23 µM.

Tested on in the next series: not listed separately
The experiment in a line: Cytotoxicity against human HeLa cells after 72 hrs by MTS assay. Conditions: HeLa cells. The format is cell-based. Put shortly: (§3)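 HeLa (8000 cells/well) or SK-N-SH (14,000 cells/well) cells seeded in DMEM with 10% FBS for 18 h. Compound added at 1:200 dilution, final 0.3 to 80 µM, 0.5% v/v DMSO. Exposure 72 h, then MTS/PMS for 4 h, SDS to 1.4% w/v, absorbance at 492 nm. CC50 = concentration giving half-maximal cytotoxicity.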
The compound `CC(C)CCn1nc(-c2nc3ccccc3s2)nc2c(=O)n(C)c(=O)nc1-2` showed a CC50 at 72 h of 16.9 µM.
On the same count and under the same terms, the figure for `Cn1c(=O)nc2n(Cc3ccccc3)nc(-c3nc4ccccc4s3)nc-2c1=O` is 7.3 µM.
Still for that read-out and setting: with `CCCCn1nc(-c2ccccc2)nc2c(=O)n(C)c(=O)nc1-2` the figure was 18.5 µM; with `CCn1nc(-c2ncc[nH]2)nc2c(=O)n(C)c(=O)nc1-2`, 11.9 µM; with `CCn1nc(-c2ccc(C)s2)[n+]([O-])c2c(=O)n(C)c(=O)nc1-2`, 15 µM.
Still for that read-out and setting: the figure for `CCCn1nc(-c2nc3ccccc3s2)nc2c(=O)n(C)c(=O)nc1-2` is 15.6 µM.
With `CCn1nc(-c2ccc[nH]2)[n+]([O-])c2c(=O)n(C)c(=O)nc1-2`, the CC50 at 72 h amounted to 5.2 µM.
The same measure, in the same setting: the figure for `CCn1nc(-c2cccs2)nc2c(=O)n(C)c(=O)nc1-2` is 10.5 µM; for `CCn1nc(-c2ccc[nH]2)nc2c(=O)n(C)c(=O)nc1-2` it is 10.7 µM; for `CC(C)Cn1nc(-c2nc3ccccc3s2)nc2c(=O)n(C)c(=O)nc1-2` it is 7.9 µM.
The same measure, in the same setting: with `CCCCn1nc(-c2nc3ccccc3s2)nc2c(=O)n(C)c(=O)nc1-2` the figure was 8.7 µM.
The same measure, in the same setting: with `CCCCn1nc(-c2nccs2)nc2c(=O)n(C)c(=O)nc1-2` the figure was 2.5 µM.

Tested on in a further series: not listed separately
As to the kind of experiment: Cytotoxicity against human SK-N-SH cells after 72 hrs by MTS assay. It is filed as cell-based.
Settings: not given
Put shortly: as §3
Regarding `CC(C)CCn1nc(-c2nc3ccccc3s2)nc2c(=O)n(C)c(=O)nc1-2`, it took 10.7 µM to reach half-maximal cytotoxicity (CC50 at 72 h).
The same measure, in the same setting: the figure for `Cn1c(=O)nc2n(Cc3ccccc3)nc(-c3nc4ccccc4s3)nc-2c1=O` is 5.6 µM; for `CCCCn1nc(-c2ccccc2)nc2c(=O)n(C)c(=O)nc1-2` it is 9.8 µM; for `CCn1nc(-c2ncc[nH]2)nc2c(=O)n(C)c(=O)nc1-2` it is 3.6 µM.
The compound `CCn1nc(-c2ccc(C)s2)[n+]([O-])c2c(=O)n(C)c(=O)nc1-2` displayed a CC50 at 72 h of 27.2 µM.
Consider `CCCn1nc(-c2nc3ccccc3s2)nc2c(=O)n(C)c(=O)nc1-2`, for which half-maximal cytotoxicity (CC50 at 72 h) was put at 5.4 µM.
Same read-out and setting: the figure for `CCn1nc(-c2ccc[nH]2)[n+]([O-])c2c(=O)n(C)c(=O)nc1-2` is 1.9 µM; for `CCn1nc(-c2cccs2)nc2c(=O)n(C)c(=O)nc1-2` it is 9.9 µM.
For the compound `CCn1nc(-c2ccc[nH]2)nc2c(=O)n(C)c(=O)nc1-2`, the CC50 at 72 h amounted to 4.3 µM.
The same measure, in the same setting: with `CC(C)Cn1nc(-c2nc3ccccc3s2)nc2c(=O)n(C)c(=O)nc1-2` the figure was 3.7 µM; with `CCCCn1nc(-c2nc3ccccc3s2)nc2c(=O)n(C)c(=O)nc1-2`, 8.4 µM; with `CCCCn1nc(-c2nccs2)nc2c(=O)n(C)c(=O)nc1-2`, 1.4 µM.

A further series has as its system SK-N-SH. As to the kind of experiment: Cytoprotection against rotenone stress-induced toxicity in human SK-N-SH cells at 0.63 uM after 48 hrs by MTS assay. It is filed as functional.
Settings: not given
The essentials: as §2
As to `CCCCn1nc(-c2nccs2)nc2c(=O)n(C)c(=O)nc1-2`, the Activity was 55%.

The target in the next series is T1, Heat shock factor protein 1 (Homo sapiens) (UniProt Q00613).
T1 sequence (whole entry): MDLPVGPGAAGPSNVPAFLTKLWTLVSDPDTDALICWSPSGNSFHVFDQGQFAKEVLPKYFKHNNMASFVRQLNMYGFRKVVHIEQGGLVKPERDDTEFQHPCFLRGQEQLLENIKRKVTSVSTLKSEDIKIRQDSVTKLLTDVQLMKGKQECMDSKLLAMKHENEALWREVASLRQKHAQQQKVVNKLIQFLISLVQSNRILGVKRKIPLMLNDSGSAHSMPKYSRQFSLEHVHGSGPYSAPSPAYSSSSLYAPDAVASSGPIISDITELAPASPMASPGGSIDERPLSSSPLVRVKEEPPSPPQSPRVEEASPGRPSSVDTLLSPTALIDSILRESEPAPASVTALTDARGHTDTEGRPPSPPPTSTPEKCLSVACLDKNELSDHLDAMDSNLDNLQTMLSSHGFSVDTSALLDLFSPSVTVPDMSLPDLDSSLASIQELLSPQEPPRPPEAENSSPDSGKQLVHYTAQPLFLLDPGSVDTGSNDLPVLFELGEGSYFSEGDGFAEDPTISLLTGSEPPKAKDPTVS
The experiment in a line: Amplification of HSF1 transcriptional activity in human HeLa cells assessed as […] granule count at 80 uM by immunocytochemical staining.
Settings: not given
The format is cell-based. The essentials:
(§4)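 HeLa cells pretreated with compound 1 h, then mild heat shock 41 °C for 2 h, no recovery; control arm pretreated 3 h at 37 °C without heat shock. Compound diluted 200-fold, 0.3 to 80 µM range.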
For the compound `CCCn1nc(-c2nc3ccccc3s2)nc2c(=O)n(C)c(=O)nc1-2`, the Activity was 25%.

A further series deals with SH-SY5Y. As to the kind of experiment: Cytoprotection against oxygen-glucose deprivation-induced cytotoxicity in human SH-SY5Y cells at 2.5 uM after 28 hrs by MTS assay. The format is functional.
Settings: not given
Put shortly: as §1
As for `CCn1nc(-c2cccs2)nc2c(=O)n(C)c(=O)nc1-2`, the Activity worked out at 14%.
The compound `CCCCn1nc(-c2nc3ccccc3s2)nc2c(=O)n(C)c(=O)nc1-2` gave an Activity of 80%.
On the same count and under the same terms, the figure for `CCCCn1nc(-c2nccs2)nc2c(=O)n(C)c(=O)nc1-2` is 39%.

The subject of a further series is SK-N-SH. As to the kind of experiment: Cytoprotection against rotenone stress-induced toxicity in human SK-N-SH cells assessed as increase in cell viability after 48 hrs by MTS assay relative to control. The format is functional. Further details: concentration or dose not given beside the values.
Settings: not given
Put shortly: as §2
Regarding `CC(C)CCn1nc(-c2nc3ccccc3s2)nc2c(=O)n(C)c(=O)nc1-2`, the Activity stood at 44%.
Same read-out and setting: the figure for `Cn1c(=O)nc2n(Cc3ccccc3)nc(-c3nc4ccccc4s3)nc-2c1=O` is 27%; for `CCCCn1nc(-c2ccccc2)nc2c(=O)n(C)c(=O)nc1-2` it is 58%; for `CCn1nc(-c2ncc[nH]2)nc2c(=O)n(C)c(=O)nc1-2` it is 62%.
On the same count and under the same terms, the figure for `CCn1nc(-c2ccc(C)s2)[n+]([O-])c2c(=O)n(C)c(=O)nc1-2` is 57%; for `CCCn1nc(-c2nc3ccccc3s2)nc2c(=O)n(C)c(=O)nc1-2` it is 55%; for `CCn1nc(-c2ccc[nH]2)[n+]([O-])c2c(=O)n(C)c(=O)nc1-2` it is 35%.
Still for that read-out and setting: with `CCn1nc(-c2cccs2)nc2c(=O)n(C)c(=O)nc1-2` the figure was 53%; with `CCn1nc(-c2ccc[nH]2)nc2c(=O)n(C)c(=O)nc1-2`, 44%.
Consider `CC(C)Cn1nc(-c2nc3ccccc3s2)nc2c(=O)n(C)c(=O)nc1-2`, for which the Activity is given as 67%.
Take `CCCCn1nc(-c2nc3ccccc3s2)nc2c(=O)n(C)c(=O)nc1-2`: the Activity is 53%.
In the case of `CCCCn1nc(-c2nccs2)nc2c(=O)n(C)c(=O)nc1-2`, the Activity stood at 55%.

The next series has as its system SH-SY5Y. As to the kind of experiment: Cytoprotection against oxygen-glucose deprivation-induced cytotoxicity in human SH-SY5Y cells at 0.5 uM after 28 hrs by MTS assay. It is filed as functional.
Settings: not given
The essentials:
as §1
Compound `CCn1nc(-c2cccs2)nc2c(=O)n(C)c(=O)nc1-2` registered an Activity of 18%.
Same read-out and setting: the figure for `CCCCn1nc(-c2nc3ccccc3s2)nc2c(=O)n(C)c(=O)nc1-2` is 14%.
In the case of `CCCCn1nc(-c2nccs2)nc2c(=O)n(C)c(=O)nc1-2`, the Activity turned out to be 7%.

A further series has as its target T1, Heat shock factor protein 1 (Homo sapiens). As to the kind of experiment: Amplification of HSF1 transcriptional activity in human HeLa cells assessed as granule formation pretreated for 3 hrs by immunocytochemical staining. The format is cell-based.
Settings: not given
The essentials: as §4
Take `CC(C)CCn1nc(-c2nc3ccccc3s2)nc2c(=O)n(C)c(=O)nc1-2`: the result was inactive.
Still for that read-out and setting: with `Cn1c(=O)nc2n(Cc3ccccc3)nc(-c3nc4ccccc4s3)nc-2c1=O` the entry was “inactive”; with `CCCCn1nc(-c2ccccc2)nc2c(=O)n(C)c(=O)nc1-2`, “inactive”.
Same read-out and setting: the entry for `CCn1nc(-c2ncc[nH]2)nc2c(=O)n(C)c(=O)nc1-2` is “inactive”; for `CCn1nc(-c2ccc(C)s2)[n+]([O-])c2c(=O)n(C)c(=O)nc1-2` it is “inactive”.
The same measure, in the same setting: the entry for `CCCn1nc(-c2nc3ccccc3s2)nc2c(=O)n(C)c(=O)nc1-2` is “inactive”.
`CCn1nc(-c2ccc[nH]2)[n+]([O-])c2c(=O)n(C)c(=O)nc1-2`: the result was inactive.
`CCn1nc(-c2cccs2)nc2c(=O)n(C)c(=O)nc1-2`: the result was inactive.
On the same count and under the same terms, the entry for `CCn1nc(-c2ccc[nH]2)nc2c(=O)n(C)c(=O)nc1-2` is “inactive”; for `CC(C)Cn1nc(-c2nc3ccccc3s2)nc2c(=O)n(C)c(=O)nc1-2` it is “inactive”; for `CCCCn1nc(-c2nc3ccccc3s2)nc2c(=O)n(C)c(=O)nc1-2` it is “inactive”.
On to `CCCCn1nc(-c2nccs2)nc2c(=O)n(C)c(=O)nc1-2`, for which the outcome was inactive.
